Compounds with a hit are over-represented: about 9.6% of the library has one in this group of screens.
Ba/F3 V617F tox: lowers viability of Ba/F3 cells expressing EpoR and JAK2V617F; ATP luminescence; inhibition, % at 5.6 µM; 1.1% of 220,000 active; AID 1446;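 active = inhibition above the campaign mean plus 3 SD over all tested compounds, cut at about 24% in these data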;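 note: cytokine-independent growth of Ba/F3 cells driven by EpoR plus mutant JAK2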
Lmaj promast: Leishmania major promastigote growth inhibition | 9% of 200,000 active | inhibition, % at 10 µM | Leishmania major promastigotes, resazurin fluorescence viability; in the data active = inhibition above about 50%;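 note: promastigotes grown with compound for 44 hours at 28 °C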
bCat nuc transl: alters nuclear translocation of beta-catenin in HeLa cells | immunofluorescence imaging | nuclear translocation activity, % at 5 µM | 0.3% of 190,000 active;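 active = nuclear translocation activity above 50% at 5 µM, with a well cell count of 50 or more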;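 note: per-cell ratio of nuclear to cytoplasmic median beta-catenin stain intensity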
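Test system: human HeLa cell line; Doses: 5 µM primary, 0.02–20 µM confirmation; Incubation: 24 h compound exposure, 37°C; Detection: beta-catenin immunofluorescence imaging with DAPI; Read-out: beta-catenin nuclear/cytoplasmic ratio, % activation.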
APP 5UTR inh: APP translation inhibition. inhibition, % at 2 µM. SH-SY5Y APP 5'UTR-luciferase reporter, luminescence. 0.82% of 190,000 active;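 active = inhibition above a set limit, derived from the sample mean plus 3 SD, cut at about 45% in these data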
MT stabilize HCS: stabilizes microtubules in HeLa cells | HeLa tubulin immunostaining HCS, 24 h; share of cells brighter than vehicle mean+2SD | % tubulin-high responders, % at 10 µM | 0.83% of 200,000 active | AID 2205;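 active = plate Z-score above 3 for both tubulin-high and condensed-nucleus cell shares, with cell loss under 80%, at 10 µM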;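 note: anti alpha tubulin signal scored within the nucleus-defined area of each cell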
BaF3 parental: reduces parental Ba/F3 cell viability, JAK2V617F counter-screen | CellTiter-Glo ATP luminescence | inhibition, % at 5.6 µM | 1.1% of 220,000 active;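 active = inhibition above a per-campaign cutoff, the mean inhibition of all tested compounds plus 3 SD, cut at about 27% in these data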
Of the large screens only hits and unclear results are named; the others gave an inactive call.

CCOC(=O)N1CCN(C(=O)CN(Cc2ccc(Cl)cc2)S(=O)(=O)c2ccc(C)cc2)CC1	Lmaj promast 93 (no result: bCat nuc transl)
O=C(NC(=S)NCCCN1CCOCC1)c1cccc2ccccc12	Lmaj promast 78
COc1cc(CNn2nnnc2N)cc(Br)c1OCc1c(Cl)cccc1Cl	Lmaj promast 94
CCC(C)(C)n1nnnc1C(c1ccc(C)cc1)N1CCCC1 (configuration not stated)	Lmaj promast 65
Cc1onc(-c2c(Cl)cccc2Cl)c1C(=O)N1CCN(c2ccccc2)CC1	Lmaj promast 96, MT stabilize HCS 21
N/C(=N\OC(=O)Oc1ccccc1)c1cccc([N+](=O)[O-])c1	Lmaj promast 59
S=C(Nc1ccccc1Oc1ccccc1)NC1CCCC1	Lmaj promast 60.7
CCCCOC(=O)C[N+](C)(C)CCOC1CC2CCC1(C)C2(C)C (configuration not stated)	Ba/F3 V617F tox 54, Lmaj promast 69, BaF3 parental 58
CCOc1ccccc1Nc1nc2ccccc2n1C(C)C	Lmaj promast 83
COC(=O)c1oc(-c2ccc(Cl)cc2)nc1C	none
O=C(O)c1nn(CC(=O)N2CCN(S(=O)(=O)c3ccc(Cl)cc3)CC2)c(=O)c2ccccc12	none (no result: Lmaj promast, APP 5UTR inh, MT stabilize HCS)
CCN(CC)c1ccc(NC(=O)c2cccc(C)c2)cc1S(=O)(=O)Nc1ccccc1OC	Lmaj promast 97
CCOc1ccc(OCC)c(NC(=O)C2CCN(S(=O)(=O)c3cccc4nonc34)CC2)c1	none (no result: bCat nuc transl)
CCCn1c(NCc2ccco2)nc2c1c(=O)n(C)c(=O)n2C	none
COc1ccc(C(CNC(=O)c2oc3ccc(Br)cc3c2C)N2CCCCC2)cc1 (configuration not stated)	Lmaj promast 60.5
CC(C)C(=O)NC(=S)Nc1ccccc1C(=O)Nc1ccccc1	none
CN(C)S(=O)(=O)c1cccc(-c2cn3ccccc3n2)c1	none
Oc1ccc(N=Nc2cccc(C(F)(F)F)c2)cc1C=Nc1ccc(N2CCOCC2)cc1	Lmaj promast 91
S=c1[nH]nc(Cn2cnc3ccccc32)n1-c1ccccc1	none
C#CCN(C)CC/C=C1\c2ccccc2CSc2ccccc21	Lmaj promast 65.0
CNC(=S)N1N=C(c2ccc(C)cc2)CC1c1ccc(Cl)cc1 (configuration not stated)	Lmaj promast 100.2 (no result: bCat nuc transl)
CC(=O)Nc1cccc(-c2nc3ccccc3s2)c1	none
Oc1ccc(COCc2ccccc2)c2cccnc12	Lmaj promast 101 (no result: bCat nuc transl)
C#CCn1c(O)c(N=NC(=O)C(O)c2ccccc2)c2ccccc21 (configuration not stated)	none (no result: Lmaj promast, APP 5UTR inh, MT stabilize HCS)
Cn1c(SCC2CCCO2)nnc1-c1cccc([N+](=O)[O-])c1 (configuration not stated)	none
COc1cccc(OCCCCN2CCCCC2)c1	Lmaj promast 97
CCOc1c(Br)cc(CNc2ccc(N3CCOCC3)cc2)cc1OC	none (no result: Lmaj promast, APP 5UTR inh, MT stabilize HCS)
CN1/C(=C\C(=O)COc2ccc3c(c2)OCO3)C(C)(C)c2ccccc21	Ba/F3 V617F tox 64.0, BaF3 parental 62.5 (no result: bCat nuc transl)
O=C(NCc1cccnc1)/C(=C\c1ccc(-c2ccc(Br)cc2)o1)S(=O)(=O)c1ccccc1	Lmaj promast 100, MT stabilize HCS 47
COc1cc(C)ccc1OCCOCCOc1cc(C)c(C)cc1Br	none
O=C(CN1CCN(c2ccc(F)cc2)CC1)N1CCC(Cc2ccccc2)CC1	Lmaj promast 87.5
O=C(N/N=C/c1ccc2c(c1)OCO2)C1COc2ccccc2O1 (configuration not stated)	MT stabilize HCS 41
CCCOc1ccc(C(NC(=O)CC(C)C)NC(=O)CC(C)C)cc1OC	none
COc1cccc2sc(Nc3nc(-c4cc5ccccc5oc4=O)cs3)nc12	bCat nuc transl 122, APP 5UTR inh 91, MT stabilize HCS 18
O=S(=O)(c1ccc2ccccc2c1)N1CCN(C(=S)Nc2ccc(F)c(Cl)c2)CC1	Lmaj promast 90
Cc1ccc(-c2cc(-c3ccccc3)nc(Cl)n2)cc1	none
CCC(C)NCCOCCOc1ccc(Cl)c(C)c1C (configuration not stated)	Lmaj promast 97.9
CC(OC(=O)c1cc2c(ccc3ccccc32)oc1=O)c1nc2ccccc2s1 (configuration not stated)	none
O=C(Cn1ncc(Cl)c(Cl)c1=O)N1CCN(S(=O)(=O)c2ccc3ccccc3c2)CC1	Lmaj promast 99, APP 5UTR inh 94
OCCN(Cc1ccccc1)C(=S)Nc1ccc(F)cc1	none
O=[N+]([O-])c1ccc(Sc2ncc3ccccn23)nc1	none (no result: Lmaj promast, APP 5UTR inh, MT stabilize HCS)
Cc1c2c(n3c(nc4ccccc43)c1C#N)N(CCN(C)C)CC2	none
Cc1ccc(N=c2c([N+](=O)[O-])nn(-c3ccccc3)n2O)c(C)c1	Lmaj promast 56
N#Cc1cc([N+](=O)[O-])c(-n2nnc3ccccc32)c([N+](=O)[O-])c1	none
CSc1ccc(/C=N/NC(=O)c2ccc(C)c(C)c2)cc1	MT stabilize HCS 24
c1ccc(C(c2nnnn2C2CCCC2)N2CCN(c3ccccc3)CC2)cc1 (configuration not stated)	none
Cc1ccc(C(=O)NCCCN2CCOCC2)cc1	none (no result: bCat nuc transl)
Brc1cc2c(cc1/C=N/Nc1nc(N3CCOCC3)nc(N3CCOCC3)n1)OCO2	none
N#CCCN(CCN1CCCC1)S(=O)(=O)c1ccc(-c2ccc([N+](=O)[O-])cc2)cc1	Lmaj promast 93.0
Cc1ccc2c(c1)CCCN2C(=O)c1ccoc1C	none
COc1ccc(C(C(=O)NC2CCCCC2)N(C(=O)CCl)c2ccc(OC)cc2)cc1 (configuration not stated)	Lmaj promast 93
CCNC(=O)CSc1nnc(-c2ccc(OC)cc2)n1CC(C)C	none
CCN(CC)S(=O)(=O)c1ccc(Cl)c(C(=O)NCc2ccccc2Cl)c1	Lmaj promast 99
CC1(C)C(=O)Nc2ccccc2N1C(=O)COC(=O)c1ccc(Cl)c(S(=O)(=O)NCc2ccccc2)c1	Lmaj promast 99.2
Cc1cccc(CCNC(=O)C2CCN(S(=O)(=O)c3c(C)noc3C)CC2)c1	Lmaj promast 100 (no result: bCat nuc transl)
COc1ccc(NC(=S)Nc2ccc(N)c([N+](=O)[O-])c2)cc1	Lmaj promast 100
Cc1sc2c(c1C)CN(CCN1CCOCC1)CN2C(=O)c1ccccc1	none
COc1ccc(OC)c(-c2nnc(-c3ccc(C)o3)o2)c1	none
Cc1cc(C)c(CSc2ncnc3nc[nH]c23)c(C)c1	bCat nuc transl 56
COCCCNCCCCOc1c(Cl)cc(C)cc1Br	Lmaj promast 100
CCn1c(CNC(=O)c2ccccc2)nc2ccccc21	none (no result: bCat nuc transl)

High-throughput results as filed in PubChem BioAssay.
